In ChEMBL document CHEMBL1137600, “From docking false-positive to active anti-HIV agent” (J Med Chem, 2007):
Calls of active or inactive are those of the source. The rule behind the calls is not given here.

test system: MT2; experiment: Cytotoxicity against human MT2 cells by MTT assay; type: functional; settings: not given
How it was run: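 Human MT-2 cells, MTT colorimetric read-out. CC50 is the concentration giving 50% inhibition of MT-2 cell growth.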

Structure (SMILES) | CC50 [µM]
Cc1cc(Nc2nnc(Cc3c(Cl)cccc3Cl)o2)ccc1Cl | > 100
Clc1ccc(Nc2nnc(Cc3cccc(Cl)c3)o2)cc1 | 32
Clc1ccc(Nc2nnc(Cc3c(Cl)cccc3Cl)o2)cc1Cl | > 100
COc1ccc(Cc2nnc(Nc3ccc(C)cc3)o2)cc1OC | 61
Clc1ccc(Cc2nnc(Nc3ccc(Cl)cc3)o2)cc1 | > 100
Clc1ccc(Nc2nnc(Cc3ccccc3)o2)cc1 | 31
COc1cc(Nc2nnc(Cc3c(Cl)cccc3Cl)o2)c(Cl)cc1Cl | 9
FC(F)(F)c1cc(Nc2nnc(Cc3c(Cl)cccc3Cl)o2)ccc1Cl | 9
Cc1cc(C)cc(Cc2nnc(Nc3ccc(Cl)cc3)o2)c1 | > 100
Cc1ccnc2c1NC(=O)c1cccnc1N2C1CC1 [NEVIRAPINE] | > 10
Clc1ccc(Nc2nnc(Cc3c(Cl)cccc3Cl)o2)cc1 | 20
Cc1cn([C@H]2C=C[C@@H](CO)O2)c(=O)[nH]c1=O [STAVUDINE] | > 100
c1ccc(Cc2nnc(Nc3ccccc3)o2)cc1 | > 100
O=C1Nc2ccc(Cl)cc2C(C#CC2CC2)(C(F)(F)F)O1 (single isomer, unassigned) [EFAVIRENZ] | 3

test system: Human immunodeficiency virus 1; experiment: Antiviral activity against HIV1 3B in human MT2 cells by MTT assay; type: functional, organism-based; settings: not given
How it was run: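 HIV-1 IIIB infection of human MT-2 T-cells; MTT colorimetric read-out of cell protection. Antiviral curves were run in triplicate at each concentration.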

Structure (SMILES) | Activity
COc1ccc(Cc2nnc(Nc3ccc(C)cc3)o2)cc1OC | inactive
Clc1ccc(Cc2nnc(Nc3ccc(Cl)cc3)o2)cc1 | inactive
Clc1ccc(Nc2nnc(Cc3ccccc3)o2)cc1 | inactive
COc1cc(Nc2nnc(Cc3c(Cl)cccc3Cl)o2)c(Cl)cc1Cl | inactive
FC(F)(F)c1cc(Nc2nnc(Cc3c(Cl)cccc3Cl)o2)ccc1Cl | inactive
Cc1cc(C)cc(Cc2nnc(Nc3ccc(Cl)cc3)o2)c1 | inactive
c1ccc(Cc2nnc(Nc3ccccc3)o2)cc1 | inactive

same assay, conditions: Human immunodeficiency virus 1, 3B

Structure (SMILES) | EC50 [µM]
Cc1cc(Nc2nnc(Cc3c(Cl)cccc3Cl)o2)ccc1Cl | 1.3
Clc1ccc(Nc2nnc(Cc3cccc(Cl)c3)o2)cc1 | > 10
Clc1ccc(Nc2nnc(Cc3c(Cl)cccc3Cl)o2)cc1Cl | 0.31
Clc1ccc(Nc2nnc(Cc3c(Cl)cccc3Cl)o2)cc1 | 0.82
Cc1cn([C@H]2C=C[C@@H](CO)O2)c(=O)[nH]c1=O [STAVUDINE] | 1.6
